From ChEMBL document CHEMBL3120102, “Structure-based design, synthesis and biological evaluation of novel anthra[1,2-d]imidazole-6,11-dione homologues as potential antitumor agents” (2013)

How the values were obtained:
Format in all cases: functional
[1] = system: HT-29; assay: Cytotoxicity against human HT-29 cells assessed as cell growth at 10 uM after 48 hrs by SRB assay; conditions: HT-29, 48 h, read-out: Activity
[2] = Cytotoxicity against human Hs578T cells assessed as cell growth at 10 uM after 48 hrs by SRB assay; conditions: Hs-578T, read-out: Activity
[3] = system: MDA-MB-468; assay: Cytotoxicity against human MDA-MB-468 cells assessed as cell growth at 10 uM after 48 hrs by SRB assay; conditions: MDA-MB-468, 48 h, read-out: Activity
Method in brief: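 First stage of the NCI 60 human tumour cell line screen: a single dose is tested against every line. Cell growth is read as cellular protein by sulforhodamine B colorimetry after 48 h of drug exposure, with reference to a time-zero control and to untreated plates.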

[4] = system: DU-145; assay: Cytotoxicity against human DU145 cells assessed as growth inhibition after 48 hrs by SRB assay
Method in brief: (§1)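 NCI 60-cell-line five-dose screen at […]. Drug exposure was 48 h, followed by sulforhodamine B protein staining. GI50, TGI and LC50 were calculated against a time-zero control and untreated plates, with dose–response curves plotted from log10 concentration.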

[5] = system: SF-295; assay: Cytotoxicity against human SF295 cells assessed as growth inhibition after 48 hrs by SRB assay
Method in brief: (§2)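 NCI 60-cell-line screen, five-dose stage: each cell line exposed for 48 h to five concentrations spanning five log steps; cellular protein measured by sulforhodamine B colorimetry. A time-zero cell control and plates without drug are used to derive GI50, TGI and LC50 from log-concentration dose-response curves.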

[6] = system: SF-268; assay: Cytotoxicity against human SF268 cells assessed as growth inhibition after 48 hrs by SRB assay; method in brief: as §2
[7] = system: SN12C; assay: Cytotoxicity against human SN12C cells assessed as growth inhibition after 48 hrs by SRB assay
Method in brief: (§3)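 NCI 60-cell-line screen, two stages. Five-dose testing at […]. Cellular protein measured by sulforhodamine B colorimetry after 48 h drug exposure. A time-zero control and drug-free plates are used to derive GI50, TGI and LC50 from dose-response curves plotted as log10 concentration per cell line.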

[8] = system: NCI-H460; assay: Cytotoxicity against human NCI-H460 cells assessed as growth inhibition after 48 hrs by SRB assay; method in brief: as §2
[9] = system: BT-549; assay: Cytotoxicity against human BT549 cells assessed as growth inhibition after 48 hrs by SRB assay; method in brief: as §1
[10] = system: UACC-62; assay: Cytotoxicity against human UACC62 cells assessed as growth inhibition after 48 hrs by SRB assay; method in brief: as §3
[11] = system: OVCAR-4; assay: (§4) Cytotoxicity against human OVCAR4 cells assessed as growth inhibition after 48 hrs by SRB assay; method in brief: as §2
[12] = as §4; conditions: OVCAR-4, 48 h; method in brief: as §2
[13] = (§5) Cytotoxicity against human UO31 cells assessed as growth inhibition after 48 hrs by SRB assay; conditions: UO-31, 48 h; method in brief: as §3
[14] = system: UO-31; assay: as §5; method in brief: as §3
[15] = system: RXF 393; assay: Cytotoxicity against human RXF393 cells assessed as growth inhibition after 48 hrs by SRB assay; method in brief: as §2
[16] = system: A498; assay: Cytotoxicity against human A498 cells assessed as growth inhibition after 48 hrs by SRB assay; method in brief: as §1
[17] = system: HCC 2998; assay: Cytotoxicity against human HCC2998 cells assessed as growth inhibition after 48 hrs by SRB assay; method in brief: as §1
[18] = (§6) Cytotoxicity against human NCI-ADR-RES cells assessed as growth inhibition after 48 hrs by SRB assay; method in brief: as §2
[19] = system: NCI/ADR-RES; assay: as §6; method in brief: as §2
[20] = system: CCRF-CEM; assay: Cytotoxicity against human CCRF-CEM cells assessed as growth inhibition after 48 hrs by SRB assay; method in brief: as §1
[21] = system: OVCAR-3; assay: Cytotoxicity against human OVCAR3 cells assessed as growth inhibition after 48 hrs by SRB assay; method in brief: as §2
[22] = system: M14; assay: Cytotoxicity against human M14 cells assessed as growth inhibition after 48 hrs by SRB assay; method in brief: as §1
[23] = system: NCI-H23; assay: Cytotoxicity against human NCI-H23 cells assessed as growth inhibition after 48 hrs by SRB assay; method in brief: as §2
[24] = system: SF-539; assay: Cytotoxicity against human SF539 cells assessed as growth inhibition after 48 hrs by SRB assay; method in brief: as §2
[25] = system: RPMI-8226; assay: Cytotoxicity against human RPMI8226 cells assessed as growth inhibition after 48 hrs by SRB assay; method in brief: as §2
[26] = system: 786-0; assay: Cytotoxicity against human 786-0 cells assessed as growth inhibition after 48 hrs by SRB assay; method in brief: as §1
[27] = system: HCT-15; assay: Cytotoxicity against human HCT15 cells assessed as growth inhibition after 48 hrs by SRB assay; method in brief: as §1
[28] = system: NCI-H322M; assay: Cytotoxicity against human NCI-H322M cells assessed as growth inhibition after 48 hrs by SRB assay; method in brief: as §2
[29] = (§7) Cytotoxicity against human OVCAR5 cells assessed as growth inhibition after 48 hrs by SRB assay; conditions: OVCAR-5, 48 h; method in brief: as §2
[30] = system: OVCAR-5; assay: as §7; method in brief: as §2

O=C1c2ccccc2C(=O)c2c1ccc1[nH]c(=S)[nH]c21
growth at 10 µM [1]: 104% | growth at 10 µM [2]: 104% | growth at 10 µM [3]: 87.7%

CN(C)CCCSc1nc2ccc3c(c2[nH]1)C(=O)c1ccccc1C3=O
growth inhibition (GI) [4]: Dose-dependent effect | GI50 ([4]; DU-145, 48 h): 2.38 µM | TGI ([4]; DU-145, 48 h): 12.9 µM | CC50 ([4]; DU-145, 48 h, read-out: LC50 (the source's name)): 35.9 µM | growth inhibition (GI) [5]: Dose-dependent effect | GI50 ([5]; SF-295, 48 h): 14.8 µM | TGI ([5]; SF-295, 48 h): 28.4 µM | growth inhibition (GI) [6]: Dose-dependent effect | GI50 ([6]; SF-268, 48 h): 4.34 µM | TGI ([6]; SF-268, 48 h): 17.7 µM | GI50 [7]: 3.26 µM | TGI [7]: 16.5 µM | growth inhibition (GI) [7]: Dose-dependent effect | CC50 ([7]; read-out: LC50 (the source's name)): 40.6 µM | growth inhibition (GI) [8]: Dose-dependent effect | TGI ([8]; NCI-H460, 48 h): 12.8 µM | growth inhibition (GI) [9]: Dose-dependent effect | GI50 ([9]; BT-549, 48 h): 9.13 µM | TGI ([9]; BT-549, 48 h): 21.8 µM | growth inhibition (GI) [10]: Dose-dependent effect | GI50 ([10]; UACC-62, 48 h): 10.8 µM | TGI ([10]; UACC-62, 48 h): 23 µM | growth inhibition (GI) [11]: Dose-dependent effect | GI50 [12]: 0.031 µM | TGI [12]: 5.04 µM | GI50 [13]: 0.564 µM | TGI [13]: 11.7 µM | growth inhibition (GI) [14]: Dose-dependent effect | growth inhibition (GI) [15]: Dose-dependent effect | GI50 ([15]; RXF 393, 48 h): 1.89 µM | TGI ([15]; RXF 393, 48 h): 12.8 µM | CC50 ([15]; RXF 393, 48 h, read-out: LC50 (the source's name)): 42.3 µM | growth inhibition (GI) [16]: Dose-dependent effect | GI50 ([16]; A498, 48 h): 12.1 µM | TGI ([16]; A498, 48 h): 24.8 µM | CC50 ([16]; A498, 48 h, read-out: LC50 (the source's name)): 51 µM | growth inhibition (GI) [17]: Dose-dependent effect | GI50 ([17]; HCC 2998, 48 h): 4.14 µM | TGI ([17]; HCC 2998, 48 h): 17.7 µM | CC50 ([17]; HCC 2998, 48 h, read-out: LC50 (the source's name)): 43.4 µM | GI50 [18]: 5.11 µM | TGI [18]: 21.5 µM | growth inhibition (GI) [19]: Dose-dependent effect | GI50 [20]: 1.29 µM | TGI [20]: 4.36 µM | growth inhibition (GI) [20]: Dose-dependent effect | growth at 10 µM [1]: 17.8% | growth inhibition (GI) [21]: Dose-dependent effect | GI50 ([21]; OVCAR-3, 48 h): 3.73 µM | TGI ([21]; OVCAR-3, 48 h): 18.2 µM | growth inhibition (GI) [22]: Dose-dependent effect | GI50 ([22]; M14, 48 h): 7.05 µM | TGI ([22]; M14, 48 h): 20.7 µM | growth inhibition (GI) [23]: Dose-dependent effect | TGI ([23]; NCI-H23, 48 h): 19.7 µM | growth at 10 µM [2]: 69.3% | growth inhibition (GI) [24]: Dose-dependent effect | GI50 ([24]; SF-539, 48 h): 10.9 µM | TGI ([24]; SF-539, 48 h): 22.7 µM | CC50 ([24]; SF-539, 48 h, read-out: LC50 (the source's name)): 47.7 µM | growth inhibition (GI) [25]: Dose-dependent effect | GI50 ([25]; RPMI-8226, 48 h): 1.25 µM | TGI ([25]; RPMI-8226, 48 h): 4.62 µM | growth inhibition (GI) [26]: Dose-dependent effect | GI50 ([26]; 786-0, 48 h): 9.73 µM | TGI ([26]; 786-0, 48 h): 23.8 µM | growth inhibition (GI) [27]: Dose-dependent effect | GI50 ([27]; HCT-15, 48 h): 0.68 µM | TGI ([27]; HCT-15, 48 h): 15 µM | GI50 [28]: 0.72 µM | TGI [28]: 20.6 µM | growth inhibition (GI) [28]: Dose-dependent effect | GI50 [29]: 12.7 µM | TGI [29]: 25.9 µM | growth inhibition (GI) [30]: Dose-dependent effect
